The record followed here is ChEMBL document CHEMBL2177062, “Bile acid-based 1,2,4-trioxanes: synthesis and antimalarial assessment” (J Med Chem, 2012).

SMILES strings stand for the structures. Activity calls are given as the source filed them. No cut-off for these calls is given here.

For the first experiment, the system named is Plasmodium yoelii nigeriensis. The experiment is described as follows: Antimalarial activity in multidrug-resistant Plasmodium yoelii nigeriensis infected Swiss mouse assessed as suppression of parasitaemia at 96 mg/kg, po two devided dose daily for 4 days. Particulars: 96 mg/kg. The experiment is classed as functional. The method in brief:
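Swiss mice of either sex (20 2 g) inoculated ip with 1 × 10⁶ MDR P. yoelii nigeriensis parasites on day 0. Five mice per dose, given oral doses in groundnut oil from day 0 to 3, twice daily. Parasitaemia read from thin blood smears on day 4. Suppression = [(C − T)/C] × 100 versus untreated controls. 100% means no parasites seen in 50 oil-immersion fields.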
`C=C(c1ccc(Cl)cc1)[C@@H]1CO[C@@]2(CC[C@@]3(C)[C@H](CC[C@@H]4[C@@H]3CC[C@]3(C)[C@@H]([C@H](C)CCC(=O)OC)CC[C@@H]43)C2)OO1` (relative stereo; form 1) [listing 1 of 2 here]: the Activity was found to be 56.02%. With `C=C(c1ccccc1)[C@@H]1CO[C@@]2(CC[C@@]3(C)[C@H](CC[C@@H]4[C@@H]3CC[C@]3(C)[C@@H](O)CC[C@@H]43)C2)OO1` (relative stereo; form 1) [listing 1 of 2 here], the Activity is recorded as 69.36%.

Turning to `C=C(c1ccc(Br)cc1)[C@@H]1CO[C@@]2(CC[C@@]3(C)[C@H](CC[C@@H]4[C@@H]3CC[C@]3(C)[C@@H](O)CC[C@@H]43)C2)OO1` (relative stereo; form 1) [listing 1 of 2 here], the Activity was 76.52%.

Consider `C=C(c1ccc(Cl)cc1)[C@@H]1CO[C@@]2(CC[C@@]3(C)[C@H](CC[C@@H]4[C@@H]3CC[C@]3(C)[C@@H]([C@H](C)C(C)=O)CC[C@@H]43)C2)OO1` (relative stereo; form 1) [listing 1 of 2 here], for which the Activity turned out to be 100%. Take `C=C(c1ccc(Br)cc1)[C@@H]1CO[C@@]2(CC[C@@]3(C)[C@H](CC[C@@H]4[C@@H]3CC[C@]3(C)[C@@H]([C@H](C)C(C)=O)CC[C@@H]43)C2)OO1` (relative stereo; form 1) [listing 1 of 2 here]: the Activity was determined as 56.73%. Regarding `C=C(c1ccccc1)[C@@H]1CO[C@@]2(CC[C@@]3(C)[C@H](CC[C@@H]4[C@@H]3CC[C@]3(C)[C@@H](C(C)=O)CC[C@@H]43)C2)OO1` (relative stereo; form 1) [listing 1 of 2 here], the Activity amounted to 79.89%.

Regarding `C=C(c1ccc(Cl)cc1)[C@@H]1CO[C@@]2(CC[C@@]3(C)[C@H](CC[C@@H]4[C@@H]3CC[C@]3(C)[C@@H](C(C)=O)CC[C@@H]43)C2)OO1` (relative stereo; form 1) [listing 1 of 2 here], the Activity was found to be 90.98%. `C=C(c1ccc(F)cc1)[C@@H]1CO[C@@]2(CC[C@@]3(C)[C@H](CC[C@@H]4[C@@H]3CC[C@]3(C)[C@@H]([C@H](C)CCC(=O)OC)CC[C@@H]43)C2)OO1` (relative stereo; form 1) [listing 1 of 2 here]: the Activity is 45.31%.

For the molecule `C=C(c1ccc(Br)cc1)[C@@H]1CO[C@@]2(CC[C@@]3(C)[C@H](CC[C@@H]4[C@@H]3CC[C@]3(C)[C@@H]([C@H](C)CCC(=O)OC)CC[C@@H]43)C2)OO1` (relative stereo; form 1) [listing 1 of 2 here], the Activity was 64.31%. Turning to `C=C(c1ccccc1)[C@@H]1CO[C@@]2(CC[C@@]3(C)[C@H](CC[C@@H]4[C@@H]3CC[C@]3(C)[C@@H]([C@H](C)C(C)=O)CC[C@@H]43)C2)OO1` (relative stereo; form 1) [listing 1 of 2 here], the Activity amounted to 94.31%. Regarding `C=C(c1ccc(F)cc1)[C@@H]1CO[C@@]2(CC[C@@]3(C)[C@H](CC[C@@H]4[C@@H]3CC[C@]3(C)[C@@H]([C@H](C)C(C)=O)CC[C@@H]43)C2)OO1` (relative stereo; form 1) [listing 1 of 2 here], the Activity amounted to 86.26%. In the case of `C=C(c1ccccc1)[C@@H]1CO[C@@]2(CC[C@@]3(C)[C@H](CC[C@@H]4[C@@H]3CC[C@]3(C)[C@@H]([C@H](C)CCC(=O)OC)CC[C@@H]43)C2)OO1` (relative stereo; form 1) [listing 1 of 2 here], the Activity was 20.6%. For `C=C(c1ccc(Br)cc1)[C@@H]1CO[C@@]2(CC[C@@]3(C)[C@H](CC[C@@H]4[C@@H]3CC[C@]3(C)[C@@H](C(C)=O)CC[C@@H]43)C2)OO1` (relative stereo; form 2) [listing 1 of 2 here], the Activity came to 89.78%.

Turning to `C=C(c1ccc(Cl)cc1)[C@@H]1CO[C@@]2(CC[C@@]3(C)[C@H](CC[C@@H]4[C@@H]3CC[C@]3(C)[C@@H]([C@H](C)C(C)=O)CC[C@@H]43)C2)OO1` (relative stereo; form 2) [listing 1 of 2 here], the Activity amounted to 34.65%.

On to `C=C(c1ccc(Br)cc1)[C@@H]1CO[C@@]2(CC[C@@]3(C)[C@H](CC[C@@H]4[C@@H]3CC[C@]3(C)[C@@H]([C@H](C)C(C)=O)CC[C@@H]43)C2)OO1` (relative stereo; form 2) [listing 1 of 2 here], for which the Activity is 41.83%. `C=C(c1ccc(Br)cc1)[C@@H]1CO[C@@]2(CC[C@@]3(C)[C@H](CC[C@@H]4[C@@H]3CC[C@]3(C)[C@@H]([C@H](C)CCC(=O)OC)CC[C@@H]43)C2)OO1` (relative stereo; form 2) [listing 1 of 2 here]: the Activity is listed as 18.57%.

The test system of the next experiment is Plasmodium yoelii nigeriensis. Kind of experiment: Antimalarial activity in multidrug-resistant Plasmodium yoelii nigeriensis infected Swiss mouse assessed as disease cure at 96 mg/kg, po two devided dose daily for 4 days by 28 day survival assay. The experiment is classed as functional.
Conditions: not given
The method in brief:
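Swiss mice of either sex (20 2 g) inoculated ip with 1 × 10⁶ MDR P. yoelii nigeriensis (chloroquine-, mefloquine-, halofantrine-resistant) parasites on day 0. Five mice per dose. Oral dosing in groundnut oil (0.1 mL per dose) from day 0 to 3, as two divided doses daily. Thin blood smears on day 4, then twice weekly to day 28. Mice without patent infection by day 28 scored cured; % protection = fraction of mice cured. β-arteether as positive control.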
Consider `C=C(c1ccc(Br)cc1)[C@@H]1CO[C@@]2(CC[C@@]3(C)[C@H](CC[C@@H]4[C@@H]3CC[C@]3(C)[C@@H](O)CC[C@@H]43)C2)OO1` (relative stereo; form 1) [listing 2 of 2 here], for which the outcome was inactive. For `C=C(c1ccc(Br)cc1)[C@@H]1CO[C@@]2(CC[C@@]3(C)[C@H](CC[C@@H]4[C@@H]3CC[C@]3(C)[C@@H]([C@H](C)C(C)=O)CC[C@@H]43)C2)OO1` (relative stereo; form 1) [listing 2 of 2 here], the result was inactive. The same measure, in the same setting: the same measure for `C=C(c1ccc(Br)cc1)[C@@H]1CO[C@@]2(CC[C@@]3(C)[C@H](CC[C@@H]4[C@@H]3CC[C@]3(C)[C@@H]([C@H](C)CCC(=O)OC)CC[C@@H]43)C2)OO1` (relative stereo; form 1) [listing 2 of 2 here]: “inactive”; for `C=C(c1ccc(Cl)cc1)[C@@H]1CO[C@@]2(CC[C@@]3(C)[C@H](CC[C@@H]4[C@@H]3CC[C@]3(C)[C@@H](C(C)=O)CC[C@@H]43)C2)OO1` (relative stereo; form 1) [listing 2 of 2 here]: “inactive”. As for `C=C(c1ccc(Cl)cc1)[C@@H]1CO[C@@]2(CC[C@@]3(C)[C@H](CC[C@@H]4[C@@H]3CC[C@]3(C)[C@@H]([C@H](C)C(C)=O)CC[C@@H]43)C2)OO1` (relative stereo; form 1) [listing 2 of 2 here], the outcome was inactive. Turning to `C=C(c1ccc(Cl)cc1)[C@@H]1CO[C@@]2(CC[C@@]3(C)[C@H](CC[C@@H]4[C@@H]3CC[C@]3(C)[C@@H]([C@H](C)CCC(=O)OC)CC[C@@H]43)C2)OO1` (relative stereo; form 1) [listing 2 of 2 here], the outcome was inactive.

In the case of `C=C(c1ccc(F)cc1)[C@@H]1CO[C@@]2(CC[C@@]3(C)[C@H](CC[C@@H]4[C@@H]3CC[C@]3(C)[C@@H](O)CC[C@@H]43)C2)OO1` (relative stereo; form 1), the outcome was inactive. Take `C=C(c1ccc(F)cc1)[C@@H]1CO[C@@]2(CC[C@@]3(C)[C@H](CC[C@@H]4[C@@H]3CC[C@]3(C)[C@@H]([C@H](C)C(C)=O)CC[C@@H]43)C2)OO1` (relative stereo; form 1) [listing 2 of 2 here]: the result was inactive.

Take `C=C(c1ccc(F)cc1)[C@@H]1CO[C@@]2(CC[C@@]3(C)[C@H](CC[C@@H]4[C@@H]3CC[C@]3(C)[C@@H]([C@H](C)CCC(=O)OC)CC[C@@H]43)C2)OO1` (relative stereo; form 1) [listing 2 of 2 here]: the outcome was inactive. Same read-out and setting: the same measure for `C=C(c1ccccc1)[C@@H]1CO[C@@]2(CC[C@@]3(C)[C@H](CC[C@@H]4[C@@H]3CC[C@]3(C)[C@@H](C(C)=O)CC[C@@H]43)C2)OO1` (relative stereo; form 1) [listing 2 of 2 here]: “inactive”; for `C=C(c1ccccc1)[C@@H]1CO[C@@]2(CC[C@@]3(C)[C@H](CC[C@@H]4[C@@H]3CC[C@]3(C)[C@@H](O)CC[C@@H]43)C2)OO1` (relative stereo; form 1) [listing 2 of 2 here]: “inactive”; for `C=C(c1ccccc1)[C@@H]1CO[C@@]2(CC[C@@]3(C)[C@H](CC[C@@H]4[C@@H]3CC[C@]3(C)[C@@H]([C@H](C)C(C)=O)CC[C@@H]43)C2)OO1` (relative stereo; form 1) [listing 2 of 2 here]: “inactive”. The same measure, in the same setting: the same measure for `C=C(c1ccccc1)[C@@H]1CO[C@@]2(CC[C@@]3(C)[C@H](CC[C@@H]4[C@@H]3CC[C@]3(C)[C@@H]([C@H](C)CCC(=O)OC)CC[C@@H]43)C2)OO1` (relative stereo; form 1) [listing 2 of 2 here]: “inactive”. Turning to `C=C(c1ccc(Br)cc1)[C@@H]1CO[C@@]2(CC[C@@]3(C)[C@H](CC[C@@H]4[C@@H]3CC[C@]3(C)[C@@H](C(C)=O)CC[C@@H]43)C2)OO1` (relative stereo; form 2) [listing 2 of 2 here], the result was inactive. In the case of `C=C(c1ccc(Br)cc1)[C@@H]1CO[C@@]2(CC[C@@]3(C)[C@H](CC[C@@H]4[C@@H]3CC[C@]3(C)[C@@H]([C@H](C)C(C)=O)CC[C@@H]43)C2)OO1` (relative stereo; form 2) [listing 2 of 2 here], the result was inactive. As for `C=C(c1ccc(Br)cc1)[C@@H]1CO[C@@]2(CC[C@@]3(C)[C@H](CC[C@@H]4[C@@H]3CC[C@]3(C)[C@@H]([C@H](C)CCC(=O)OC)CC[C@@H]43)C2)OO1` (relative stereo; form 2) [listing 2 of 2 here], the result was inactive.

Regarding `C=C(c1ccc(Cl)cc1)[C@@H]1CO[C@@]2(CC[C@@]3(C)[C@H](CC[C@@H]4[C@@H]3CC[C@]3(C)[C@@H]([C@H](C)C(C)=O)CC[C@@H]43)C2)OO1` (relative stereo; form 2) [listing 2 of 2 here], the outcome was inactive. For `C=C(c1ccc(Cl)cc1)[C@@H]1CO[C@@]2(CC[C@@]3(C)[C@H](CC[C@@H]4[C@@H]3CC[C@]3(C)[C@@H]([C@H](C)CCC(=O)OC)CC[C@@H]43)C2)OO1` (relative stereo; form 2), the result was inactive. On to `C=C(c1ccc(F)cc1)[C@@H]1CO[C@@]2(CC[C@@]3(C)[C@H](CC[C@@H]4[C@@H]3CC[C@]3(C)[C@@H]([C@H](C)CCC(=O)OC)CC[C@@H]43)C2)OO1` (relative stereo; form 2), for which the result was inactive. For `C=C(c1ccccc1)[C@@H]1CO[C@@]2(CC[C@@]3(C)[C@H](CC[C@@H]4[C@@H]3CC[C@]3(C)[C@@H]([C@H](C)CCC(=O)OC)CC[C@@H]43)C2)OO1` (relative stereo; form 2), the outcome was inactive.
